Experimental data from the EternaBench riboswitch data.

Tested on: MS2 coat protein
Assay: apparent Kd, MS2 coat protein; higher = weaker binding; RNA-MaP array; FMN 200 µM where present
Method in brief: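 Stalled E. coli RNA polymerase produced the designs on Illumina sequencing-chip clusters. SNAP-549-labelled MS2 coat protein was added from 0.7 or 1.5 nM, doubling to 3 µM, without and then with constant ligand, in 100 mM Tris-HCl pH 7.5, 80 mM KCl, 4 mM MgCl2, BSA, DTT, yeast tRNA and Tween-20. The apparent Kd is the median of filtered per-cluster fits of green signal normalised to red-channel RNA signal and control-cluster median Fmax.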

[1] = designed as: OFF switch for flavin mononucleotide, no ligand
[2] = ligand present: flavin mononucleotide, designed as: OFF switch for flavin mononucleotide
[3] = designed as: ON switch for flavin mononucleotide, no ligand
[4] = ligand present: flavin mononucleotide, designed as: ON switch for flavin mononucleotide

Sequence | apparent Kd [1] [nM] | apparent Kd [2] [nM] | apparent Kd [3] [nM] | apparent Kd [4] [nM]
CGAGGUGGAGUGAGGAUAUCGUGUUCGAAAGAACGUGAGAAGGCACAUGAGGAUCACCCAUGUGAUUCUGCUCG | 45.7 | 270 | – | –
GGAAGACAAAGUCUUCCAUAACGAACAUGAGGAUCACCCAUGUAGGAUAUGCUUCUCAAAGAGAAGCAGAAGGACAUGUGUCUU | 29.7 | 137 | – | –
GCCAUCACAUGAGGAUAUGCUCCCGUUUCGGGAGCAGAAGGCGUGUCAUAAGACAUGAGGAUCACCCAUGUAGCUAAGAUGGCA | – | – | 321 | 12.6
AUUUCGUUAGCAGGAUAUGGACAGGCCUGUCCGUAUUGAGUCAGUAACAUGAGGAUCACCCAUGUCCAGAAGGGCUCGAAGGGA | 11.2 | 12.3 | – | –
GCACGGCAUGUAGGAUAUCGAGCGCCGGGCGCUCGAGAAGGACAUGAGGAUCACCCAUGUAUUCUGAGUGACAGAGUGCUGUGC | 19 | 46.8 | – | –
GUAGCUACAAUUAUACAUGAGGAUCACCCAUGUUACAUGGGUAAGGAUAUUGAGGUUAUUAUUGUCAAGAAGGUACUAUGCUAC | – | – | 505 | 71.6
GGAUAUGUCGUCUACAUGAGGAUCACCCAUGUCGAUAGACAUGAGGAUAUUGAUAAGAAUUGUAUCGAGAAGGUAUGUAGGUCC | – | – | 19.3 | 26.7
GAGAGGUCAGGAUAUGCAUGGCGGGACUUGCGUCGUGGCGUGCAGAAGGGACAUGAGGAUCACCCAUGUGGAGG | 169 | 203 | – | –
GUUUUUUGUCAUGUACAUGAGGAACAUGAGGAUCACCCAUGUAGAAGGAAUUUUUUUAAGUUUAGUUAGGAUAUACAUAUAUUG | 50.6 | 31.9 | – | –
UGUAUGGACAGAGGAUAUACGGCUAGGAGAUACUAGCUACUAUUCCUCACAUGAGGAUCACCCAUGUAGAAGGCUGUCCAUACU | 18 | 145 | – | –
AAACCUUCUGAGGAUAUCUGAGGCCCUGCGCUUAGAGAAGGUAGUACAUGAGGAUCACCCAUGUCCGCGCUGGG | 16.3 | 17.9 | – | –
UUUUAACAUGAGGAUCACCCAUGUGAGGAUAUCGAAAUUUAUAUUUAUAUUAAUUAAUCGAGAAGGCACAUUUU | 151 | 156 | – | –
CUUCGUAUAGAGGAUAUAGGAUACGAAAGUGUCCUAGAAGGCUGUACAUGAGGAUCACCCAUGUACUUCAGAUC | 13.2 | 16.4 | – | –
UGAGCCUCGUGAGGAUAUACAUGAGGAUCACCCAUGUAAUAGGAUGAACGGAGGAAACUCCGAAUGUAGAAGGCACGAGGCUCA | 77.7 | 664 | – | –
UCCGUGGCAUCUCGCGCAUGUCUACAUGAGGAUCACCCAUGUCAGGAUAUACGGAAUGUCGUUCCGUAGAAGGGACAAGGGCUG | 243 | 116 | – | –
CGAUAGGACAGAGGAUAUACACAUGAGGAUCACCCAUGUGAUUACAACGCGAAAGCGCCAAACAUGUAGAAGGCUGUCCUAUCG | 22.7 | 12 | – | –
CUCAUGUAAGGAUAUCAGUAGUAAAAAAAUAAAAUUACUACUGAGAAGGUACAUGAGGAUCACCCAUGUCCUUG | 38.8 | 21.6 | – | –
CCUCCACAUGAGGAUCACCCAUGUCACACUCCGUCAGGAUAUAGCCUGCAUCCGCUGUGGCUAGAAGGGACUGCUG | – | – | 332 | 303

Sequence | apparent Kd [1] [nM] | apparent Kd [2] [nM] | apparent Kd [3] [nM] | apparent Kd [4] [nM]
UUGUUACAUGAGGAUCACCCAUGUUGUUGUAGAUAAGGAUAUAUAGGAACGAGAGAAAUAAUAGAAGGUAUUAGAC | – | – | 31.7 | 27.2
AGAAGAACAUGAGGAUCACCCAUGUUCCUGCUGCUCCACAGACAGGAUAUGGGUGUCGUCGACAAUCAGAAGGGUUCGCGGAGC | – | – | 34.9 | 27.5
CAGCGAAAGUAGAAGGUAUUAAUUAAAUUUAAAUAAGGAUAUACAUGAGGAUCACCCAUGUCCUUCAGCUGGAUAUAUAUUAAU | 39.1 | 29.1 | – | –
ACCUCACAUGAGGAUCACCCAUGUCAGGAUAUACAAACCGUGUAAAGACACGGUCGUAGUAGAAGGGACUAUGG | 68 | 18.7 | – | –
AUAAAGUCAGGAUAUGUAAGAAUAACGAAAGUUAUAAAGAAACAGAAGGGACAUGAGGAUCACCCAUGUAAAAU | 29.6 | 30.5 | – | –
AUUUAUGGCCAGAAGGACAUGAGGAUCACCCAUGUAGGAUAUGGACGAUUUUGCUCGGCGGUUUGUUUAGGAAGCACCGGUGAU | – | – | 21.5 | 7.6
GGAUGACAUAGUCAUCCUUAACGAACAUGAGGAUCACCCAUGUAGGAUAUGCUACUCAACGAGUAGCAGAAGGACAUGUGUCUU | 26.5 | 142 | – | –
UUGGUUACAUGAGGAUCACCCAUGUCUCAGGCCCUAUUUAGCAGAAGGCCAGCUGGGCUACGGAUGGAGGAUAUGCUUAUGGCC | – | – | 131 | 29.6
CGCUUUGUACAUGAGGAUCACCCAUGUUAAUAUGUGGUAGUCAGAAGGCAUUGUUUGAGAUAUUAUGAGGAUAUGAUUAGUCUG | – | – | 73.2 | 43.6
CCUCCACAUUAGGAUAUCGUCACACUAUUGUGACGAGAAGGAAUGACAUGAGGAUCACCCAUGUUAUCGUGAUG | 19.4 | 49.8 | – | –
GAACAUGUCCGAGGAUAUCUGAGAUCAUUUUCAAGAGAAGGCGGACAUGAGGAUCACCCAUGUCUCUCCUCAUCAACUCCAAAU | 6.95 | 38.5 | – | –
GCGGUAUUGUAAGGAUAUACUCUGUGAUGAAGAGUAGAAGGUACUUACAUGAGGAUCACCCAUGUUUAACGUGAAAAUAACCGC | – | – | 47 | 22.6
CGCUGCCACGCAGGAUAUGCAUUGGAUUCCAAUGCAGAAGGGCGAUUACAUGAGGAUCACCCAUGUGUCGGCAGUGAAGAAGAG | – | – | 590 | 44.8
CAUUCAUGUCUAGGAUAUGAGUGACAAGCGCGAAGUUUUUUCGCCGCUAGCUCAGAAGGAGACAUGAGGAUCACCCAUGUAAGG | 24.1 | 9.96 | – | –
GCGAGCGUACUUGCAACAUGAGGAUCACCCAUGUUAACUGGACAGGAUAUGGUACCGUUUCGGUACCAGAAGGGUUCACUCAUG | – | – | 137 | 250
AUAAAGUCAGGAUAUGUAAAAAUAACGAAAGUUAUAAAUAAACAGAAGGGACAUGAGGAUCACCCAUGUAAAAU | 32.3 | 39.6 | – | –
UCGUGCCGGGUUGCGAGCGACCCACAUGAGGAUCACCCAUGUAGAAGGACCAGCGUCGGCCCUUGGUAGGAUAUACAUGAACUC | 113 | 152 | – | –
UGAUCUAUGUAGAAGGCCCAUAUCUGUAUUUAGGGAGGAUAUACAUGAGGAUCACCCAUGUGUAGAGCUGGUGGACUGGUCAGC | 87.8 | 183 | – | –
